Test results as given in ChEMBL document CHEMBL4393676, “Design, Synthesis, and Preclinical Characterization of Selective Factor D Inhibitors Targeting the Alternative Complement Pathway” (J Med Chem, 2019).
In brackets after ≈: the same amount, converted by molar mass.

Experiments:
[1] = Clearance in C57BL/6 mouse at 1 mg/kg, iv or 10 mg/kg, po administered via gavage by HPLC-MS/MS analysis; type: ADME, organism-based; details: in vivo
[2] = Oral bioavailability in C57BL/6 mouse 10 mg/kg by HPLC-MS/MS analysis; type: ADME, organism-based; details: in vivo; for bioavailability: C57BL/6, mouse
[3] = Cmax in C57BL/6 mouse at 10 mg/kg, po administered via gavage by HPLC-MS/MS analysis; type: ADME, organism-based; design: dose 10 mg/kg, route oral; details: in vivo
[4] = AUC (0 to 7 hrs) in C57BL/6 mouse at 1 mg/kg, iv by HPLC-MS/MS analysis; type: ADME, organism-based; design: dose 1 mg/kg, time < 7 hr, route intravenous; details: in vivo; for AUC(0-t) at 7 h: C57BL/6, mouse
[5] = Volume of distribution at steady state in C57BL/6 mouse at 1 mg/kg, iv or 10 mg/kg, po administered via gavage by HPLC-MS/MS analysis; type: ADME, organism-based; details: in vivo, read-out: Vdss
[6] = Elimination half life in C57BL/6 mouse at 1 mg/kg, iv by HPLC-MS/MS analysis; type: ADME, organism-based; details: in vivo, read-out: beta t1/2 (converted)
[7] = AUC (0 to 7 hrs) in C57BL/6 mouse at 10 mg/kg, po administered via gavage by HPLC-MS/MS analysis; type: ADME, organism-based; design: time < 7 hr, dose 10 mg/kg, route oral; details: in vivo; for AUC(0-t) at 7 h: C57BL/6, mouse
[8] = Solubility of the compound at pH 6.8; type: physicochemical; details: buffer
Coagulation factor XI = Coagulation factor XI (Homo sapiens, UniProt P03951); assay: Inhibition of F11a (unknown origin)
Tryptase beta-2 = Tryptase beta-2 (Homo sapiens, UniProt P20231); assay: Inhibition of tryptase-beta2 (unknown origin)
Mus musculus [9] = assay: Suppression of LPS-induced alternative complementation pathway in human FD knock-in C57BL/6 mouse assessed as reduction in plasma Ba level treated via oral gavage […] prior to LPS stimulation and measured up to 24 hrs post-dose; type: functional, organism-based
[10] = Dose normalized AUC in Brown Norway rat plasma at 10 mg/kg, po administered via gavage by HPLC-MS/MS analysis; type: ADME, organism-based; details: in vivo
How it was run: (§1)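 Three-month-old Brown Norway rats given single 10 mg/kg oral gavage, suspension in 0.5% HPMC/0.1% Tween 80. Plasma and both eyes' retina and posterior eye cup (RPE/choroid plus posterior sclera) taken from 2 rats per time at 0.25, 0.5, 1, 3, 6, 24 h; tissues homogenized in PBS with 10% acetonitrile, supernatants by HPLC-MS/MS. AUC dose normalized.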

[11] = Dose normalized AUC in Brown Norway rat posterior eye cup at 10 mg/kg, po administered via gavage by HPLC-MS/MS analysis; type: ADME, organism-based; details: in vivo; how it was run: as §1
[12] = Dose normalized AUC in Brown Norway rat retina at 10 mg/kg, po administered via gavage by HPLC-MS/MS analysis; type: ADME, organism-based; details: in vivo; how it was run: as §1
[13] = Plasma concentration in Brown Norway rat at 10 mg/kg, po administered via gavage measured at 24 hrs post dose by HPLC-MS/MS analysis; type: ADME, organism-based; how it was run: as §1
[14] = Drug level in Brown Norway rat posterior eye cup at 10 mg/kg, po administered via gavage measured at 24 hrs post dose by HPLC-MS/MS analysis; type: ADME, organism-based; details: read-out: Drug uptake; how it was run: as §1
[15] = Drug level in Brown Norway rat retina at 10 mg/kg, po administered via gavage measured at 24 hrs post dose by HPLC-MS/MS analysis; type: ADME, organism-based; details: in vivo, BLD = below limit of detection; how it was run: as §1
[16] = Time at which posterior eye cup concentration stays above in vitro IC50 for inhibition of FD-mediated alternative complementation pathway in 50% human whole blood in Brown Norway rat at 10 mg/kg, po; type: organism-based; details: in vivo; how it was run: as §1
Mus musculus [17] = assay: Suppression of intravitreal injection-activated alternative complementation pathway in human FD knock-in C57BL/6 mouse model of local ocular injury assessed as reduction in ocular Ba level treated via oral gavage 2 hrs prior to intravitreal injection and measured after 4 hrs by Western blot analysis; type: functional, organism-based
How it was run: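 Human FD knock-in mice dosed by oral gavage (3 or 10 mg/kg) at time 0; 2 h later anesthetized and injected intravitreally with 1 µL sterile PBS. Eyes taken 4 h after injection; lysates analysed for Ba by Western blot, relative to vehicle, mean ± SEM.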

[18] = Clearance in Beagle dog at 1 mg/kg, iv or 10 mg/kg, po administered via gavage by HPLC-MS/MS analysis; type: ADME, organism-based, Canis lupus familiaris; details: in vivo
How it was run: (§2)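 Beagle dogs, n=3 per route: IV 1 mg/kg in 2% 1N HCl, 20% PEG 300, 50% of 20% solutol in PBS; PO gavage 10 mg/kg as solution in 20% PEG 300, 10% solutol HS15, 70% citrate buffer pH 3. Blood at 5 min (IV), 15 min, 0.5, 1, 2, 4, 7, 24 h; HPLC-MS/MS (ESI positive); non-compartmental analysis; mean ± SD.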

[19] = Volume of distribution at steady state in Beagle dog at 1 mg/kg, iv or 10 mg/kg, po administered via gavage by HPLC-MS/MS analysis; type: ADME, organism-based, Canis lupus familiaris; details: in vivo, read-out: Vdss; how it was run: as §2
[20] = Half life in Beagle dog at 1 mg/kg, iv or 10 mg/kg, po administered via gavage by HPLC-MS/MS analysis; type: ADME, organism-based, Canis lupus familiaris; details: in vivo; how it was run: as §2
[21] = AUClast in Beagle dog at 10 mg/kg, po administered via gavage by HPLC-MS/MS analysis; type: ADME, organism-based, Canis lupus familiaris; design: dose 10 mg/kg, time 0 - last, route oral; details: in vivo; how it was run: as §2
[22] = Cmax in Beagle dog at 10 mg/kg, po administered via gavage by HPLC-MS/MS analysis; type: ADME, organism-based, Canis lupus familiaris; design: dose 10 mg/kg, route oral; details: in vivo; how it was run: as §2
[23] = Tmax in Beagle dog at 10 mg/kg, po administered via gavage by HPLC-MS/MS analysis; type: ADME, organism-based, Canis lupus familiaris; details: in vivo; how it was run: as §2
[24] = Oral bioavailability in Beagle dog at 10 mg/kg administered via gavage by HPLC-MS/MS analysis; type: ADME, organism-based, Canis lupus familiaris; details: in vivo; how it was run: as §2

Row | Compound | clearance [1] | bioavailability [2] | Cmax [3] | AUC(0-t) at 7 h [4] | Vd [5] | half-life [6] | AUC(0-t) at 7 h [7] | further results
1 | N[C@H](CCO)c1cccc(-c2cccc(COc3ccccc3CC(=O)O)c2)c1 | 8.7 mL/min/kg | 39% | 10.7 µM | 4.97 µM·h | 0.3 L/kg | 1.3 h | 19.5 µM·h | –
2 | NCc1cccc(-c2cccc(C(=O)Nc3ccccc3CC(=O)O)c2)c1 | 22 mL/min/kg | 10% | – | – | – | – | – | solubility [8]: 220 µM (≈ 79.3 µg/mL); IC50 (Coagulation factor XI): 2800 nM; IC50 (Tryptase beta-2): 2300 nM
3 | N[C@H](CO)c1cccc(-c2cccc(COc3ccccc3CC(=O)O)c2)c1 | 2.6 mL/min/kg | 83% | 31 µM | 16.1 µM·h | 0.3 L/kg | 1.6 h | 125 µM·h | Activity (Mus musculus [9]): Dose-dependent effect; AUC/dose [10]: 2300 nM·h; AUC/dose [11]: 1160 nM·h; AUC/dose [12]: 8 nM·h; concentration at 24 h [13]: 0.034 µM; concentration at 24 h [14]: 0.29 µM; Drug uptake [15]: Bld; Time [16]: > 24 h; Activity (Mus musculus [17]): Dose-dependent effect; clearance [18]: 3.8 mL/min/kg; Vd [19]: 0.8 L/kg; half-life [20]: 3.8 h; AUC(0-t) [21]: 85 µM·h; Cmax [22]: 16.5 µM; Tmax [23]: 0.8 h; bioavailability [24]: 70%
4 | NCc1cccc(-c2cccc(COc3ccccc3CC(=O)O)c2)c1 | 14 mL/min/kg | 100% | – | – | – | – | – | –
5 | N[C@H](CO)c1cccc(-c2cc(Br)cc(COc3ccccc3CC(=O)O)c2)c1 | 0.7 mL/min/kg | – | 26 µM | – | 0.1 L/kg | 2.5 h | – | F ([2]; mouse): 25%; AUC ([4]; mouse, 7 h): 48.7 µM·h; AUC ([7]; mouse, 7 h): 11.6 µM·h
